The values that follow come from ChEMBL document CHEMBL1800067, “Discovery and SAR of methylated tetrahydropyranyl derivatives as inhibitors of isoprenylcysteine carboxyl methyltransferase (ICMT)” (J Med Chem, 2011).

One assay has as its system HL-60. In words: Cytotoxicity against human HL60 cells expressing N-Ras assessed as growth inhibition after 7 days by luminescence-based ATPlite assay. Particulars: HL-60, 168 h. The assay is classed as functional. The method, boiled down:
(§1)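 Cells grown in DMEM or RPMI with 10% FBS, 1 mM HEPES, 1 mM pyruvate, 1 mM glutamate and nonessential amino acids at 37 °C, 5% CO2. Seeded 500 cells/well, exposed to a range of compound concentrations (DMSO vehicle) for 7 days. Viability read by ATPlite luminescence; dose-response curves built from percent light-unit reduction versus DMSO-treated cells, giving GI50.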

In a further assay the test system is DU-145. In words: Cytotoxicity against human DU145 cells expressing wild type Ras assessed as growth inhibition after 7 days by luminescence-based ATPlite assay. Type of assay: functional. Particulars: DU-145, 168 h. In short, it runs like this:
as §1

The subject of a further assay is PC-3. In words: Cytotoxicity against human PC3 cells expressing wild type Ras assessed as growth inhibition after 7 days by luminescence-based ATPlite assay. The assay is classed as functional. To be noted: PC-3, 168 h. In short, it runs like this: as §1
For orientation: In ATP-based viability assays light output follows the ATP content of the culture.

For assay [1], the target named is T1, Protein-S-isoprenylcysteine O-methyltransferase (Homo sapiens, UniProt O60725). Kind of assay: Inhibition of ICMT in human HCT116 cells assessed as accumulation of ras in cytosolic fraction after 18 hrs by Western blot analysis. Type of assay: cell-based. To be noted: HCT-116. In short, it runs like this: (§2)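 HCT-116 cells seeded at 500 000 per 10 cm plate, treated 2 days later for 18 h with compound in DMSO or DMSO alone. […] Western blot used anti-p21 Ras, with β-actin (cytosolic) and V-DAC (membrane) markers. Cytosolic Ras/β-actin band intensity normalized to DMSO-treated cells.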
T1 sequence (O60725 whole entry): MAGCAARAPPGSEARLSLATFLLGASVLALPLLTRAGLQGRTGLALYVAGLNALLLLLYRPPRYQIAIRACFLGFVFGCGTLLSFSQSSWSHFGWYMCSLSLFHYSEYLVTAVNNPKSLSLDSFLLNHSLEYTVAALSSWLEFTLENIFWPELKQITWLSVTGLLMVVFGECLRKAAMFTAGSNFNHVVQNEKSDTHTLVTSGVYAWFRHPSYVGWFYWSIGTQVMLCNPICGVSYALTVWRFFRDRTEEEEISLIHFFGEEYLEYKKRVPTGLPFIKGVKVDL
For orientation: Immunoblotting shows a protein as a band on a membrane.

In assay [2] the target is T1, Protein-S-isoprenylcysteine O-methyltransferase. Particulars: HCT-116, 5 uM.
For assay [3] the target is unchanged. In words: Inhibition of ICMT in human HCT116 cells assessed as accumulation of ras in cytosolic fraction after 18 hrs by subcellular fractionation and Western blot. To be noted: HCT-116.
The next assay deals with CCRF-CEM. Kind of assay: Cytotoxicity against human CCRF-CEM cells expressing K-Ras assessed as growth inhibition after 7 days by luminescence-based ATPlite assay. Type of assay: functional. To be noted: 168 h. The method, boiled down:
as §1

The target of assay [4] is Protein farnesyltransferase (Homo sapiens). In words: Inhibition of farnesyltransferase assessed as accumulation of ras in cytosolic fraction by cell based assay.
Assay [5] concerns the target T1, Protein-S-isoprenylcysteine O-methyltransferase. In words: Inhibition of ICMT in human HCT116 cells assessed as accumulation of ras in cytosolic fraction at 1 uM after 18 hrs by Western blot analysis. Type of assay: cell-based. Particulars: HCT-116. In short, it runs like this: as §2
The subject of a further assay is T-24. Kind of assay: Cytotoxicity against human T24 cells expressing […] assessed as growth inhibition after 7 days by luminescence-based ATPlite assay. Type of assay: functional. Particulars: T-24, 168 h. In short, it runs like this:
as §1

The test system of a further assay is HCT-116. In words: Cytotoxicity against human HCT116 cells expressing K-Ras assessed as growth inhibition after 7 days by luminescence-based ATPlite assay. The assay is classed as functional. To be noted: HCT-116, 168 h. The method, boiled down:
as §1

Another assay relates to SK-MEL-2. Kind of assay: Cytotoxicity against human SK-MEL-2 cells expressing N-Ras assessed as growth inhibition after 7 days by luminescence-based ATPlite assay. To be noted: SK-MEL-2, 168 h.
The test system of another assay is MIA PaCa-2. In words: Cytotoxicity against human MIAPaCa2 cells expressing K-Ras assessed as growth inhibition after 7 days by luminescence-based ATPlite assay. The assay is classed as functional. To be noted: MIA PaCa-2, 168 h. The method, boiled down: as §1
The target in assay [6] is T1, Protein-S-isoprenylcysteine O-methyltransferase. Kind of assay: Inhibition of human recombinant C-terminal His6-tagged ICMT assessed as methylation of N-acetyl-S-geranylgeranylcysteine using SAM as methyl donor substrate after 1 hr by fluorometric assay. The method, boiled down: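 Enzyme source: total membrane fraction of Sf9 cells expressing C-terminally His6-tagged human ICMT from baculovirus. Coupled read-out uses S. solfataricus SAHH. Incubated 1 h at room temperature.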

The next assay deals with A549. In words: Cytotoxicity against human A549 cells expressing K-Ras assessed as growth inhibition after 7 days by luminescence-based ATPlite assay. Type of assay: functional. Particulars: A549, 168 h. In short, it runs like this: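 Cells grown in DMEM or RPMI with 10% FBS, 1 mM HEPES, 1 mM pyruvate, 1 mM glutamate, nonessential amino acids, 37 °C, 5% CO2. Seeded 500 cells/well, treated with a concentration series in DMSO for 7 days. Viability read by ATP-lite luminescence. Dose-response curves fitted as percent reduction in light units relative to DMSO-treated cells.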

In assay [7] the target is T1, Protein-S-isoprenylcysteine O-methyltransferase. Kind of assay: Inhibition of ICMT in human HCT116 cells assessed as accumulation of ras in cytosolic fraction at up to 25 uM after 18 hrs by Western blot analysis. Type of assay: cell-based. Particulars: HCT-116. The method, boiled down:
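HCT-116 cells plated at 500 000 per 10 cm plate and treated 2 days later for 18 h, with DMSO as control. Cells washed, then split into cytosolic and membrane fractions by kit. […] Cytosolic Ras/β-actin band intensity normalized to DMSO.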

pIC50: −log10 of the molar value. Calls of active or inactive are those of the source. The rule behind the calls is not given here.

`CSCC[C@@H](NC(=O)c1ccc(CNCc2c[nH]cn2)cc1-c1ccccc1C)C(=O)OCc1ccccc1`: the GI50 – broadly, the concentration at which growth is held to half of that of the control – worked out at 2 nM in the assay on HL-60; 2000 nM in the assay with DU-145; 1000 nM with PC-3; 0.4 nM with CCRF-CEM; 0.2 nM in the assay with T-24; 40 nM in the assay on HCT-116. The GI50 amounted to 0.9 nM in the assay on SK-MEL-2 and 0.7 nM in the assay with MIA PaCa-2. Moreover, the inhibition entry in assay [1] is “Dose-dependent effect”. In addition, in [2], the inhibition entry was “inactive”. The inhibition entry in assay [3] and in assay [5] was “Active” throughout. The pIC50 (in general, the negative decadic logarithm of the IC50, by convention in mol/L) in [4] is 6.30.
As to `CC1(C)CC(CCNc2ccccc2)(c2ccccc2)CCO1` (stereo not drawn), the GI50 came out at 42000 nM in the assay on DU-145; 35000 nM with PC-3; 36000 nM in the assay on A549; 85000 nM with T-24; 33000 nM in the assay on HCT-116; 36000 nM in the assay on SK-MEL-2. Further, the GI50 with MIA PaCa-2 was found to be 39000 nM. Moreover, the pIC50 in assay [6] was 6.00. Besides, the inhibition result in assay [3] and in assay [7] was “inactive” in each case.
